From ChEMBL document CHEMBL3808357, “Discovery of N-(3-((1-Isonicotinoylpiperidin-4-yl)oxy)-4-methylphenyl)-3-(trifluoromethyl)benzamide (CHMFL-KIT-110) as a Selective, Potent, and Orally Available Type II c-KIT Kinase Inhibitor for Gastrointestinal Stromal Tumors (GISTs)” (J Med Chem, 2016)
Calls of active or inactive are those of the source. No cut-off for these calls is given here.

Tests used:
[1] = biological target: Mast/stem cell growth factor receptor Kit (Homo sapiens) (UniProt P10721); assay: Inhibition of cKIT in human GISTT1 cells assessed as suppression of ERK phosphorylation at T202/Y204 up to 10 uM after 2 hrs by Western blot analysis; assay type: cell-based
Sequence of Mast/stem cell growth factor receptor Kit (Homo sapiens) (P10721 whole entry): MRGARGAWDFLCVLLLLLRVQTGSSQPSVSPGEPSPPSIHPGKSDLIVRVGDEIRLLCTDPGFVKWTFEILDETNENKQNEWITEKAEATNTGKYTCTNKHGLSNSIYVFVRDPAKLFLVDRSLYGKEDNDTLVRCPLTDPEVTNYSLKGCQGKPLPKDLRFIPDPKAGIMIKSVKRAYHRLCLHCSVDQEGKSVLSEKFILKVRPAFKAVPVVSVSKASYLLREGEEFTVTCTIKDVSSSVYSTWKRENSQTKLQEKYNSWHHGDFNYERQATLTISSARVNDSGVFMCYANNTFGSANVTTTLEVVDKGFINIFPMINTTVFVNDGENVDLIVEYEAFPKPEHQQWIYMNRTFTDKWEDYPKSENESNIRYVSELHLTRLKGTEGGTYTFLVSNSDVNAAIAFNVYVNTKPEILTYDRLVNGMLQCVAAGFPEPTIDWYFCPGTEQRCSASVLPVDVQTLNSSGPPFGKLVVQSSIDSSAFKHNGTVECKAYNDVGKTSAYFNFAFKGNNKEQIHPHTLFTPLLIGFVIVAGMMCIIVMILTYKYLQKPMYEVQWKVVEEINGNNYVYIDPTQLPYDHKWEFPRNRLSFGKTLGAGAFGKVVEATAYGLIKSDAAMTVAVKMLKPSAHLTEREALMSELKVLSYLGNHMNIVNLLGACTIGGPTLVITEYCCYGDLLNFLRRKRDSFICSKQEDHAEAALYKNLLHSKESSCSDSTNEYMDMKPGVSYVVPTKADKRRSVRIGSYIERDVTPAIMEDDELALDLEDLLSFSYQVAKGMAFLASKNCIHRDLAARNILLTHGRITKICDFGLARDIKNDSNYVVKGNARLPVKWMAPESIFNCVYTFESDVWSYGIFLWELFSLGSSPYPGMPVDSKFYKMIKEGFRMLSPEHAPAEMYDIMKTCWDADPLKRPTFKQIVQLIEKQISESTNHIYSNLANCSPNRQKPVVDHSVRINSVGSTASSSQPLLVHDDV

[2] = biological target: Mast/stem cell growth factor receptor Kit (Homo sapiens) (UniProt P10721); assay: Inhibition of cKIT in human GISTT1 cells assessed as suppression of S6K phosphorylation at T389 up to 10 uM after 2 hrs by Western blot analysis; assay type: cell-based
[3] = biological target: Mast/stem cell growth factor receptor Kit (Homo sapiens) (UniProt P10721); assay: Inhibition of cKIT in human GIST882 cells assessed as suppression of ERK phosphorylation at T202/Y204 up to 10 uM after 2 hrs by Western blot analysis; assay type: cell-based
[4] = biological target: Mast/stem cell growth factor receptor Kit (Homo sapiens) (UniProt P10721); assay: Inhibition of cKIT in human GIST48B cells assessed as suppression of STAT5 phosphorylation at Y694 up to 10 uM after 2 hrs by Western blot analysis; assay type: cell-based
[5] = biological target: Platelet-derived growth factor receptor alpha (Homo sapiens) (UniProt P16234); assay: Inhibition of PDGFRalpha phosphorylation at Y849 in human GIST882 cells up to 10 uM after 2 hrs by Western blot analysis; assay type: cell-based
Sequence of Platelet-derived growth factor receptor alpha (Homo sapiens) (P16234 whole entry): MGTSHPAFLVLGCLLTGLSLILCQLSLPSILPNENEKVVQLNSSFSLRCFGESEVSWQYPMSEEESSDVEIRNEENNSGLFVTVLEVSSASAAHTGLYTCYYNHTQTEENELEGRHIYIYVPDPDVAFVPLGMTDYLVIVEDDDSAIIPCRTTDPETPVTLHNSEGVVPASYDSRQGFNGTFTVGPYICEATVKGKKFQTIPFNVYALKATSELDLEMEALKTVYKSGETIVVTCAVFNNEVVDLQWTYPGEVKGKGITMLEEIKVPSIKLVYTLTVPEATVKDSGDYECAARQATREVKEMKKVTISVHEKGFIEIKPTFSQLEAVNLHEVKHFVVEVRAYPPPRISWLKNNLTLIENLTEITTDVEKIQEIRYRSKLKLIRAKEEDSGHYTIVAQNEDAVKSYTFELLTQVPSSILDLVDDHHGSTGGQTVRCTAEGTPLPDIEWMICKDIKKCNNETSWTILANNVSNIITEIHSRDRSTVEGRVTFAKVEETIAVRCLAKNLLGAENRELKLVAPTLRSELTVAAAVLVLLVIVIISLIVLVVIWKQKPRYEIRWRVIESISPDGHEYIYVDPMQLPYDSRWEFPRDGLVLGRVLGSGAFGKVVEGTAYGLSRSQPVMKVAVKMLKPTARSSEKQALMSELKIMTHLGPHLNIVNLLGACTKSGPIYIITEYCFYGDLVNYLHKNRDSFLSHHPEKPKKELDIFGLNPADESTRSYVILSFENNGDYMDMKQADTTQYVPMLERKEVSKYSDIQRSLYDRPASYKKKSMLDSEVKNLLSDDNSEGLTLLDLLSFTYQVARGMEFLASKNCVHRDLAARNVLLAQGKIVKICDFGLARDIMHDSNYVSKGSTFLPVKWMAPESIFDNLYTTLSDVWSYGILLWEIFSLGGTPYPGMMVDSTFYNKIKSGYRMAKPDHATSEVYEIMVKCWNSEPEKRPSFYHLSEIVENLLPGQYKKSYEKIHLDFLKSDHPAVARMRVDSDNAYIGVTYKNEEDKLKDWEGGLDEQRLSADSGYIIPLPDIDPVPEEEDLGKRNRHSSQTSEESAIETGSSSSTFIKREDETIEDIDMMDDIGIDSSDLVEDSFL
Procedure, shortened: (§1)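 Cells were washed in cold PBS, lysed in RIPA and immunoblotted for phospho and total proteins, including pPDGFRα Y849/PDGFRβ Y857 and β-actin.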

[6] = tested on: GISTT1; assay: Induction of apoptosis in human GISTT1 cells assessed as caspase 3 cleavage up to 3 uM after 48 hrs by Western blot analysis; assay type: functional, cell-based
[7] = tested on: GISTT1; assay: Induction of apoptosis in human GISTT1 cells assessed as PARP cleavage up to 3 uM after 48 hrs by Western blot analysis; assay type: functional, cell-based
[8] = tested on: GIST882; assay: Induction of apoptosis in human GIST882 cells assessed as PARP cleavage up to 3 uM after 72 hrs by Western blot analysis; assay type: functional, cell-based
[9] = Cell cycle arrest in human GISTT1 cells at 0.3 to 3 uM after 24 hrs by propidium iodide/RNase staining based flow cytometric analysis; assay type: functional
Procedure, shortened: (§2)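 Cells were then fixed in 70% cold ethanol at −20 °C overnight, stained with PI/RNase buffer and analysed by flow cytometry.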

[10] = Cell cycle arrest in human GIST882 cells at 0.3 to 3 uM after 48 hrs by propidium iodide/RNase staining based flow cytometric analysis; assay type: functional; procedure, shortened: as §2
[11] = MRT(0 to t) in Sprague-Dawley rat plasma at 1 mg/kg, iv; assay type: ADME, organism-based
Procedure, shortened: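 Male Sprague–Dawley rats, 8 weeks old, six in total, fasted overnight; compound dissolved in 5% DMSO/40% PEG400/55% saline (1 mg/mL dosing solution), given iv or orally. About 0.2 mL jugular blood taken with heparin at 1 min–8 h (iv) or 5 min–24 h (oral); plasma separated at 2–8 °C and stored at −80 °C before analysis.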

[12] = Half life in Sprague-Dawley rat plasma at 1 mg/kg, iv; assay type: ADME, organism-based
Procedure, shortened: (§3)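 Male Sprague-Dawley rats, 8 weeks old, fasted overnight, dosed iv or orally. Formulation was 5% DMSO/40% PEG400/55% saline at 1 mg/mL. Blood (~0.2 mL) was drawn from the jugular vein into heparin. Sampling: iv at 1 min to 8 h; oral at 5 min to 24 h. Plasma was separated by centrifugation at 2−8 °C and stored at −80 °C.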

[13] = Cmax in Sprague-Dawley rat plasma at 1 mg/kg, iv; assay type: ADME, organism-based; set-up: dose 1 mg/kg, route intravenous; procedure, shortened: as §3
[14] = tested on: GISTT1; assay: Antitumor activity against human GISTT1 cells xenografted in nu/nu mouse assessed as suppression of proliferation at 25 to 100 mg/kg/day administered through oral gavage after 21 days by Ki67 assay; assay type: functional, organism-based
Procedure, shortened: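 Female nu/nu mice, 6 weeks old, received 5 × 10⁶ GIST-T1 cells in PBS/Matrigel (1:1) subcutaneously in the right flank. At 100−200 mm³, six mice per group were dosed daily by oral gavage at 25, 50 or 100 mg/kg/d in 0.5% methylcellulose/0.4% Tween80, or vehicle. Tumor volume was taken as (W²×L)/2, with body weight and tumor measured daily. Tumors were stained for Ki67 (IHC, 1:50 antibody) and by TUNEL.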

[15] = biological target: T1, Platelet-derived growth factor receptor beta (Homo sapiens, UniProt P09619); assay: Inhibition of PDGFRbeta phosphorylation at Y857 in human GISTT1 cells up to 10 uM after 2 hrs by Western blot analysis; assay type: cell-based; procedure, shortened: as §1
T1 sequence (P09619 whole entry): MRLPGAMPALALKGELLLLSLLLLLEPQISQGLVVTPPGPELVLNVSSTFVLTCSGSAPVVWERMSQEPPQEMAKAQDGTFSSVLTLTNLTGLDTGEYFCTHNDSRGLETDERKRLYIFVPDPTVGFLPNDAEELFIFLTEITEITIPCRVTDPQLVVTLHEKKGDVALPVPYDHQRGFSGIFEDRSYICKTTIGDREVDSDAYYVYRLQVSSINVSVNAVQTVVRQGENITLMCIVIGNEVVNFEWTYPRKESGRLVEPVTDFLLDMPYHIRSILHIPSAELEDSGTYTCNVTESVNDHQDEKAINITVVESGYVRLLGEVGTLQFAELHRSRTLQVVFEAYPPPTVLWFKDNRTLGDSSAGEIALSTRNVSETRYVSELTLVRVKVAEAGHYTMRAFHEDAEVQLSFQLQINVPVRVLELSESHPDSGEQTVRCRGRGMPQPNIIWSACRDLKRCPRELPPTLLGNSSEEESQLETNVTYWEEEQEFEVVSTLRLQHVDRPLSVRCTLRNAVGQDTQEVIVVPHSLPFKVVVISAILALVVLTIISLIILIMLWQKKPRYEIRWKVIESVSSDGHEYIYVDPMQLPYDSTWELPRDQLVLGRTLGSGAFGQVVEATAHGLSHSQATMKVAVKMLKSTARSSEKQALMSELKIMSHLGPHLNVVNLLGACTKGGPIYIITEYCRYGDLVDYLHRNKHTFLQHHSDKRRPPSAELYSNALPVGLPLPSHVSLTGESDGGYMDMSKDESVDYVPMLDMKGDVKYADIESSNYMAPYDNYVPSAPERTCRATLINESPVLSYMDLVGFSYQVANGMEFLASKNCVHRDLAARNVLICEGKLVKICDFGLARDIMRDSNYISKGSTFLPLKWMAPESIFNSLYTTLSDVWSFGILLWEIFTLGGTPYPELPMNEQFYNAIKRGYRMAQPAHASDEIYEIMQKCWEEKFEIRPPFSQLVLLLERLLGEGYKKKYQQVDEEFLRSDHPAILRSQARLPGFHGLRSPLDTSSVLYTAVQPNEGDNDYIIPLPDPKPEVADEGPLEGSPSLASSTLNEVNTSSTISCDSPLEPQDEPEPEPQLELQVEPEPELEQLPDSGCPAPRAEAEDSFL

[16] = biological target: T1, Platelet-derived growth factor receptor beta; assay: Inhibition of PDGFRbeta phosphorylation at Y857 in human GIST48B cells up to 10 uM after 2 hrs by Western blot analysis; assay type: cell-based; procedure, shortened: as §1
[17] = biological target: Epithelial discoidin domain-containing receptor 1 (Homo sapiens, UniProt Q08345); assay: Inhibition of human wild type partial length DDR1 expressed in bacterial expression system assessed as residual activity at 1 uM by KinomeScan method
Sequence of Epithelial discoidin domain-containing receptor 1 (Q08345 whole entry, the tested form may be a part): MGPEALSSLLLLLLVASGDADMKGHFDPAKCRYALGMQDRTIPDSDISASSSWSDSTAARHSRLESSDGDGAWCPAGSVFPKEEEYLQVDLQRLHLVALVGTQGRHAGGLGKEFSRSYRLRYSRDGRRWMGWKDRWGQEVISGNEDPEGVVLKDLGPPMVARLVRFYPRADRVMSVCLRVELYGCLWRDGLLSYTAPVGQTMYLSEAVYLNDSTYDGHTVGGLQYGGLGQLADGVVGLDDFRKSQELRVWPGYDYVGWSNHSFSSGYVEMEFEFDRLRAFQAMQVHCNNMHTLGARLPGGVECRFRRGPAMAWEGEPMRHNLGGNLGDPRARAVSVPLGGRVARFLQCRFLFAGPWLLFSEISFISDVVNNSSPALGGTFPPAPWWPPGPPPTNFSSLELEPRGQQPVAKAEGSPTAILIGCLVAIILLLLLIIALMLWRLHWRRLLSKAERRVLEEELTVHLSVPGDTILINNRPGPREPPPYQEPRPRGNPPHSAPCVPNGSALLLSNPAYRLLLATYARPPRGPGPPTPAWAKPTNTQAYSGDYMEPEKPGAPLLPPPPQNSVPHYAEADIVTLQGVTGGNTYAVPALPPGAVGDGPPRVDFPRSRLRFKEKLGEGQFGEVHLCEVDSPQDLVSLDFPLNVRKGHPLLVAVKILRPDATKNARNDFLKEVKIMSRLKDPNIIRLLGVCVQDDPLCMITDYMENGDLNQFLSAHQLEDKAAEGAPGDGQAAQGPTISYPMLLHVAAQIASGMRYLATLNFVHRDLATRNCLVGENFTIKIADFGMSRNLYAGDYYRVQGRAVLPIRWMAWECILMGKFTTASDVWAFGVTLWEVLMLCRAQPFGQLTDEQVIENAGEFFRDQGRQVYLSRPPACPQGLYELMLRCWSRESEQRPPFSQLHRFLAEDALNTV
Procedure, shortened: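 KinomeScan competitive binding panel of 468 kinases and mutants, compound tested at 1 μM; read-out is percent activity remaining (binding relative to control).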

[18] = biological target: Macrophage colony-stimulating factor 1 receptor (Homo sapiens, UniProt P07333); assay: Inhibition of His-tagged recombinant human CSF1R expressed in baculovirus expression system after 1 hr by Z-lyte assay
Sequence of Macrophage colony-stimulating factor 1 receptor (P07333 whole entry, the tested form may be a part): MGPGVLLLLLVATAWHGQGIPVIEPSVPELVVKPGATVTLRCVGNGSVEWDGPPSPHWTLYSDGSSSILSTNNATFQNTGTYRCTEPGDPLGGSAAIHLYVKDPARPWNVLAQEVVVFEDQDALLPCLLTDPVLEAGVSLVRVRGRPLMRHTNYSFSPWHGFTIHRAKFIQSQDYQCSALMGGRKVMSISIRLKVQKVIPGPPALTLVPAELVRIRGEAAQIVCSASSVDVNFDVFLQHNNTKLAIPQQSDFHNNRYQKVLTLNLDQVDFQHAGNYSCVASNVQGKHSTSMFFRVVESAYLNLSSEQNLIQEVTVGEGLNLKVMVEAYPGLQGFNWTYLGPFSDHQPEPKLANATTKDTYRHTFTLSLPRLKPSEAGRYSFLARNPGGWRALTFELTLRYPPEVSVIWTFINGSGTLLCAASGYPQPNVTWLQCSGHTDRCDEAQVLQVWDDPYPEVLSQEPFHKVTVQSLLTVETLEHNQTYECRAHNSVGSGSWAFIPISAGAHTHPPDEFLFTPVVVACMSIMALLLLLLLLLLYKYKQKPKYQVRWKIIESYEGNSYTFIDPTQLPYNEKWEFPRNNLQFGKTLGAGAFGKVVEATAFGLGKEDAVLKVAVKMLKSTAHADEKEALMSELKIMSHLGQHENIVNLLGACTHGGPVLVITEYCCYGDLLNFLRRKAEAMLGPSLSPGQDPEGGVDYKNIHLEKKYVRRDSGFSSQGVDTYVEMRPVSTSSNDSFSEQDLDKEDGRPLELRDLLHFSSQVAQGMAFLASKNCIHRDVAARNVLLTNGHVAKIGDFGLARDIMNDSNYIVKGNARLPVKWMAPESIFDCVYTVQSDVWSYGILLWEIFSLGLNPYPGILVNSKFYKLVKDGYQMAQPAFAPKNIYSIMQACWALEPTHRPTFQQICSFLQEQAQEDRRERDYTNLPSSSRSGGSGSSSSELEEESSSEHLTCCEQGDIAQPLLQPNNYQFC

[19] = biological target: T1, Platelet-derived growth factor receptor beta; assay: Inhibition of N-terminal GST-tagged recombinant human PDGFRbeta (amino acids 557-end) expressed in baculovirus infected insect Sf9 cells using Poly(4:1 Glu, Tyr) peptide as substrate after 1 hr by promega ADP-glo assay
Procedure, shortened: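 ADP-Glo luminescence assay. PDGFRβ (10 ng/μL, 9 μL) with poly(Glu4,Tyr1) substrate (0.4 μg/μL) and 100 μM ATP, serially diluted inhibitor, 1 h at 37 °C. ADP-Glo reagent was added for 40 min, then detection reagent for 30 min. IC50 was taken from the dose−response fit.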

[20] = Antiproliferative activity against mouse BAF3 cells; assay type: cell-based
[21] = tested on: MV4-11; assay: Antiproliferative activity against FLT3-ITD dependent human MV4-11 cells assessed as reduction in cell viability after 72 hrs by celltiter-glo/CCK8 assay; assay type: functional; conditions: MV4-11, 72 h
Procedure, shortened: (§4)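 Cells were seeded at 1 to 3 × 10⁴ cells/mL with serial compound concentrations and incubated 72 h at 37 °C, 5% CO₂. Viability was read by CellTiter-Glo luminescence or CCK-8 absorbance (450/655 nm). GI50 values are from triplicate testing. GIST-T1 and CHO were grown in DMEM/10% FBS; GIST-882, GIST-48B and MV4-11 in IMDM/10% FBS; other lines in RPMI 1640/10% FBS.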

[22] = Antiproliferative activity against cKIT dependent human GIST882 cells assessed as reduction in cell viability after 72 hrs by celltiter-glo/CCK8 assay; assay type: functional; conditions: GIST882, 72 h; procedure, shortened: as §4
[23] = Antiproliferative activity against BCR-ABL dependent human KU812 cells assessed as reduction in cell viability after 72 hrs by celltiter-glo/CCK8 assay; assay type: functional; conditions: KU812, 72 h; procedure, shortened: as §4
[24] = Antiproliferative activity against human U937 cells assessed as reduction in cell viability after 72 hrs by celltiter-glo/CCK8 assay; assay type: functional; conditions: U-937, 72 h; procedure, shortened: as §4
[25] = Antiproliferative activity against FLT3-ITD dependent human MOLM14 cells assessed as reduction in cell viability after 72 hrs by celltiter-glo/CCK8 assay; assay type: functional; conditions: MOLM-14, 72 h; procedure, shortened: as §4
[26] = Antiproliferative activity against human HL60 cells assessed as reduction in cell viability after 72 hrs by celltiter-glo/CCK8 assay; assay type: functional; conditions: HL-60, 72 h; procedure, shortened: as §4

inhibition [1]: Active
inhibition [2]: Active
inhibition [3]: Active
inhibition [4]: Active
inhibition [5]: Active
MRT last [11]: 29 min
half-life [12]: 27.1 min
Cmax [13]: 511 ng/mL
inhibition [15]: Active
inhibition [16]: Active
Activity [17]: 0.15%
IC50 [18]: 0.133 µM
IC50 [19]: 0.12 µM
GI50 [21]: > 10 µM
SMILES: Cc1ccc(NC(=O)c2cccc(C(F)(F)F)c2)cc1OC1CCN(C(=O)c2ccncc2)CC1
Activity [6]: Active
Activity [7]: Active
Activity [8]: Active
Activity [9]: Active
Activity [10]: Active
Activity [14]: Active
GI50 [20]: > 10 µM
GI50 [22]: 0.043 µM
GI50 [23]: 6.71 µM
GI50 [24]: > 10 µM
GI50 [25]: > 10 µM
GI50 [26]: > 10 µM
